High-throughput results from PubChem BioAssay.
Compounds with a hit are over-represented: about 2.5% of the library has one in this group of screens.
EP2 modulator = EP2 receptor modulators, cAMP readout, primary screen, cell-based, HTRF cAMP, PGE2 stimulation. EP2-expressing cells, cAMP HTRF FRET, PGE2 co-stimulation. induction, % at 25 µM. 0.83% of 260,000 active. Prostaglandin E2 receptor EP2 subtype (Homo sapiens), P43116;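 active = compounds whose cAMP rise, as percent of the full-agonist control response, exceeds 60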;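 also: rat C6 glioma line stably carrying human EP2 under a CMV promoter; the protocol text gives 20 µM as final concentration; 100% = response of wells given 1 µM PGE2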
Target sequence (P43116 whole entry, looked up): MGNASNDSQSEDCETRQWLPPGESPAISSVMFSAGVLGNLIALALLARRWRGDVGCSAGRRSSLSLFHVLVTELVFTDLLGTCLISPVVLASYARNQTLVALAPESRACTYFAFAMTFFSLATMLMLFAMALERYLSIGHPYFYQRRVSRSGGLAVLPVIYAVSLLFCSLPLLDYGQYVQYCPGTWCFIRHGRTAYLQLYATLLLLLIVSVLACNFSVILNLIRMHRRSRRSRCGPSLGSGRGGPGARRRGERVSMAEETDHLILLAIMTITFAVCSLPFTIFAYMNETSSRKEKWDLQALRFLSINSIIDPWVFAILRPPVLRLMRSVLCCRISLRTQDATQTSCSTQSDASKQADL
HKDC1 inh = HKDC1 hexokinase inhibitors, primary screen, biochemical, fluorescence, uHTS; Q2TB90; recombinant HKDC1, G6PDH/diaphorase resazurin coupled fluorescence; inhibition, % at 20 µM; 0.16% of 340,000 active; AID 493160, 2011;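 active = inhibition above about 35% when tested at 20 µM, limit read from the data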;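 also: plate controls were DMSO wells with enzyme for no effect and DMSO wells lacking enzyme for full effect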
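test system = in-house recombinant HK5 (HKDC1) enzyme | amount = HKDC1 at 5 µg/mL | control set = DMSO-enzyme wells negative, buffer-substituted wells positive | compound = one dose of 20 µM, 1% DMSO | schedule = reaction time 90 min, room temperature, protected from light | technique = resorufin fluorescence at 613 nm | reagent = glucose with 1 mM ATP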
Tb hexokinase = Trypanosoma brucei hexokinase 1 inhibitors, primary screen, biochemical, G6PDH-coupled NADH absorbance, MLSCN library. hexokinase 1 [Trypanosoma brucei]. recombinant TbHK1, G6PDH-coupled NADH A340. inhibition, % at 10 µM. 0.11% of 220,000 active;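 active = inhibition of 50% or more in the single-dose primary screen; inactive = inhibition below 50%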
PfGluPho inh = PfG6PD enzyme inhibitors, primary screen, biochemical, fluorescence intensity, uHTS | glucose-6-phosphate dehydrogenase-6-phosphogluconolactonase (Plasmodium falciparum 3D7) | PfGluPho enzyme, NADPH resazurin-diaphorase fluorescence | inhibition, % at 20 µM | 0.78% of 350,000 active | AID 504690, 2011;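 active = inhibition reaching at least a set limit at 20 µM in the primary screen, cut at about 59% in these data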;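 also: 0% = DMSO wells with substrate and 100% = DMSO wells lacking glucose-6-phosphate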
PHOSPHO1 block = PubChem AID 1565; Phosphoethanolamine/phosphocholine phosphatase (Homo sapiens), Q8TCT1; recombinant PHOSPHO1, absorbance phosphatase assay; inhibition, % at 13.3 µM; 1.1% of 290,000 active; in the data active = inhibition above about 60%
Target sequence (Q8TCT1 whole entry, looked up): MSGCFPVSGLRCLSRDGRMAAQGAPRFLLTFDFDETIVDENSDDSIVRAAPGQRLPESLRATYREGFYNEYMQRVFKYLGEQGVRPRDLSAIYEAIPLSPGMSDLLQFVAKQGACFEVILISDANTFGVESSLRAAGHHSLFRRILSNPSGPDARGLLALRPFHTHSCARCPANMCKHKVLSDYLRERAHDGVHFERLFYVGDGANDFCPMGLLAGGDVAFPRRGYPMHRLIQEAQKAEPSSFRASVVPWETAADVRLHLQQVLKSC
PGE2 EP2 inh = human EP2 receptor antagonists, primary screen, TR-FRET cAMP, C6 glioma cells; 0.52% of 260,000 active; inhibition, % at 25 µM; C6 glioma cells expressing human EP2; cells stimulated with saturating PGE2;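 active = percent inhibition above 40 after rounding to a whole number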;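 also: rat C6 glioma host cells with rolipram phosphodiesterase inhibitor present; the protocol text gives 20 µM as final concentration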
Active calls of the source: *; ! = not active in a repeat.

What do the screens show for `Cc1[nH]n(-c2ccccc2)c(=O)c1C=NCCc1ccccc1`?
EP2 modulator: -27; HKDC1 inh: -4; Tb hexokinase: -1; PfGluPho inh: 6; PHOSPHO1 block: 44; PGE2 EP2 inh: 9

Results for c1ccc2c(c1)nnn2Cc1nnc2sc(-c3ccncc3)nn12 ?
EP2 modulator: -1; HKDC1 inh: -12; Tb hexokinase: 5; PfGluPho inh: 39; PHOSPHO1 block: 79*; PGE2 EP2 inh: 11

How did Cc1c(Cl)c(-c2n[nH]c(=S)n2-c2ccc(F)cc2)nn1C do in these assays?
EP2 modulator: 32; HKDC1 inh: 5; Tb hexokinase: -2; PfGluPho inh: 27; PHOSPHO1 block: 101*; PGE2 EP2 inh: 17

Results for c1cc2c3c(cccc3c1)NC1(CCCCCC1)N2 ?
EP2 modulator: -27; HKDC1 inh: 19; Tb hexokinase: -17; PfGluPho inh: 11; PHOSPHO1 block: 22; PGE2 EP2 inh: 7

How did O=C(CSc1nnc(Nc2ccccc2)s1)NCc1ccco1 do in these assays?
EP2 modulator: -4; HKDC1 inh: 3; Tb hexokinase: -2; PfGluPho inh: -10; PHOSPHO1 block: 25; PGE2 EP2 inh: 10

What do the screens show for `Cc1ccc(NC(=S)NNC(=O)c2cn(C)nc2C)cc1`?
EP2 modulator: 17; HKDC1 inh: -3; Tb hexokinase: 3; PfGluPho inh: 0; PHOSPHO1 block: 89*; PGE2 EP2 inh: 5

How did Cc1ccccc1OCc1n[nH]c(=S)n1Cc1ccccc1 do in these assays?
EP2 modulator: 19; HKDC1 inh: -9; Tb hexokinase: 2; PfGluPho inh: 7; PHOSPHO1 block: -19; PGE2 EP2 inh: 3

What do the screens show for `Cc1ccc(S(=O)(=O)NCCC(=O)NCc2ccccn2)cc1`?
HKDC1 inh: -7; PfGluPho inh: -9

How did CC1(C)CC(=O)C(C(C2=C(O)CC(C)(C)CC2=O)c2ccc(Br)s2)C(=O)C1 (stereo not drawn) do in these assays?
EP2 modulator: -78; HKDC1 inh: -7; Tb hexokinase: 16; PfGluPho inh: 47; PHOSPHO1 block: 1; PGE2 EP2 inh: 51*

Results for COc1ccc(S(=O)(=O)N2CCC(C(=O)NC3CC(C)(C)NC(C)(C)C3)CC2)cc1 ?
HKDC1 inh: -2; PfGluPho inh: -2; PHOSPHO1 block: 70*

How did COc1ccc(/C=C2\C(=O)NC(=O)N(c3cccc(Br)c3)C2=O)cc1 do in these assays?
EP2 modulator: -116; PGE2 EP2 inh: 16

How did COc1ccc(S(=O)(=O)N(CC(=O)N2CCC(C)CC2)c2ccccc2OC)cc1 do in these assays?
EP2 modulator: 33; PGE2 EP2 inh: 11

How did O=C(Nc1ccccc1O)c1c(O)c2c([nH]c1=O)CCCC2 do in these assays?
EP2 modulator: -135; HKDC1 inh: -13; Tb hexokinase: 4; PfGluPho inh: 20; PHOSPHO1 block: 19; PGE2 EP2 inh: 64*!

How did COc1ccc(C(O)CN2CCC3(CC2)CC(O)c2cc(F)ccc2O3)cc1OC (stereo not drawn) do in these assays?
EP2 modulator: -30; PGE2 EP2 inh: 7

Results for CCn1c(CCCc2nc3c([nH]2)c(=O)n(C)c(=O)n3C)nc2c1c(=O)n(C)c(=O)n2C ?
EP2 modulator: -4; PGE2 EP2 inh: 45*

How did CCOC(=O)c1cc(C#N)c(SCC(=O)c2cc(C#N)c(SC)nc2C)[nH]c1=O do in these assays?
EP2 modulator: 1; HKDC1 inh: -16; Tb hexokinase: -8; PfGluPho inh: 22; PHOSPHO1 block: 98*; PGE2 EP2 inh: 29

How did Nc1sc2c(c1C(=O)NC1CCS(=O)(=O)C1)CCCC2 (stereo not drawn) do in these assays?
EP2 modulator: 12; HKDC1 inh: 6; Tb hexokinase: -8; PfGluPho inh: 62*; PHOSPHO1 block: 22; PGE2 EP2 inh: 6

What do the screens show for `COC(=O)c1c(NC(=O)Cc2ccccc2)sc(C)c1C`?
EP2 modulator: 36; HKDC1 inh: 1; Tb hexokinase: 0; PfGluPho inh: -12; PHOSPHO1 block: 7; PGE2 EP2 inh: 10

How did CN(C)c1ccc(CN(CCCn2ccnc2)Cc2ccc3c(c2)CCO3)cc1 do in these assays?
EP2 modulator: 12; PGE2 EP2 inh: 3

How did CN(C)c1ccc(/C=C/C(=O)c2ccc(O)cc2)cc1 do in these assays?
HKDC1 inh: 3; PfGluPho inh: 4

How did CCc1nnc(NC(=O)CSc2nnc(CNc3ccc(Cl)cc3)o2)s1 do in these assays?
EP2 modulator: -17; HKDC1 inh: 3; Tb hexokinase: 6; PfGluPho inh: -30; PHOSPHO1 block: 62*; PGE2 EP2 inh: 7

Results for O=C(Nc1ccccc1N1CCCC1)c1cccc(Cl)c1Cl ?
EP2 modulator: 40; HKDC1 inh: -2; Tb hexokinase: 2; PfGluPho inh: -3; PHOSPHO1 block: 15; PGE2 EP2 inh: 5

How did C=CCn1c(-c2cc(OC)cc(OC)c2)n[nH]c1=S do in these assays?
EP2 modulator: 20; HKDC1 inh: -2; Tb hexokinase: 0; PfGluPho inh: 27; PHOSPHO1 block: 97*; PGE2 EP2 inh: 10

What do the screens show for `CC(C)[C@@H](Cn1nnc2ccccc21)NC(=O)c1cnccn1`?
EP2 modulator: -9; PGE2 EP2 inh: 9

How did Cc1ccc(C2C(C#N)=C(N)Oc3n[nH]c(-c4cccs4)c32)s1 (stereo not drawn) do in these assays?
EP2 modulator: 2; HKDC1 inh: -1; Tb hexokinase: 0; PfGluPho inh: 3; PHOSPHO1 block: 51; PGE2 EP2 inh: 44*!

Results for O=C(c1ccccc1)N1CCN(c2ncnc3c2cnn3-c2ccccc2)CC1 ?
EP2 modulator: -32; HKDC1 inh: -1; Tb hexokinase: -2; PfGluPho inh: 3; PHOSPHO1 block: 53; PGE2 EP2 inh: 13

How did COc1ccc(N=c2oc3c(OC)cccc3cc2C(=O)NCc2ccco2)cc1OC do in these assays?
EP2 modulator: 15; HKDC1 inh: 18; Tb hexokinase: -9; PfGluPho inh: 6; PHOSPHO1 block: -37; PGE2 EP2 inh: 16

Results for Cc1cccc(CCNC(=O)c2cccc3c2C(=O)N(C2CCCCC2)C3)c1 ?
HKDC1 inh: -2; PfGluPho inh: 21; PHOSPHO1 block: 40

Results for O=C(CSc1nnc(SCc2ccccc2)s1)N/N=C/c1c[nH]c2ccccc12 ?
EP2 modulator: -59; HKDC1 inh: -3; Tb hexokinase: -28; PfGluPho inh: 24; PHOSPHO1 block: -3; PGE2 EP2 inh: 7

How did CCc1cc2cccc(C)c2nc1SCC(=O)Nc1cc(OC)ccc1OC do in these assays?
EP2 modulator: 63*; PGE2 EP2 inh: 14

What do the screens show for `COc1ccc(CCNc2nc(N3CCCCC3)nc(N3CCCCC3)n2)cc1OC`?
EP2 modulator: 61*; HKDC1 inh: 10; Tb hexokinase: -13; PfGluPho inh: 13; PHOSPHO1 block: -6; PGE2 EP2 inh: 16

Results for COc1ccccc1C(=O)Nc1nnc(-c2ccco2)s1 ?
EP2 modulator: -6; HKDC1 inh: 6; Tb hexokinase: -33; PfGluPho inh: 11; PHOSPHO1 block: 38; PGE2 EP2 inh: 44*
